Laboratory results published in ChEMBL document CHEMBL5724801, “EUbOPEN Chemogenomics Library - Multiplex” (2024).
Several values for one entry are separate records, joined by “and”; a condition that tells them apart may be missing. Equal entries are not always repeated.

test system: Fibroblast; assay: Multiplex assay against human fibroblast; format: toxicity, cell-based; conditions: 12 h, 1 µM, compound concentration 1 uM
Method in brief: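 Hoechst33342, BioTracker Green Microtubule Cytoskeleton Dye, MitoTracker Red and Annexin V Alexa Fluor 680 were added to live cells at seeding, and imaging on a CQ1 microscope at 37°C and 5% CO2 followed compound addition. Gating by CellPathfinder machine learning separated cells into Hoechst high-intensity objects or normal cells, then normal cells into healthy, pyknosed or fragmented nuclei, then pyknosed cells into mitotic or apoptotic. Per cents of healthy-nucleus cells are reported for the tubulin, mitochondrial-mass and membrane-permeability phenotypes.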

Row | Compound | Population Apoptotic (%) | Population Fragmented Nuclei (%) | Population Healthy Nuclei (%) | Population Hoechst High Intensity Objects (%) | Population Mitochondria Different-Phenotype (%) | Population Mitotic Cells (%) | Population Normal (%) | Population Pyknosed Nuclei (%) | Population Tubulin-Different-Phenotype (%) | Population Membrane Permeable-Phenotype (%)
1 | CNC[C@H](O)c1ccc(O)c(O)c1 [EPINEPHRINE] | 36% and 40% | 17% and 38% | 66% and 44% | 1% | 3% and 7% | 63% and 60% | 98% | 16% and 17% | 15% and 42% | –
2 | CC(C)(C)c1ccc(S(=O)(=O)Nc2ccc(Cl)cc2C(=O)c2cc[n+]([O-])cc2)cc1 [VERCIRNON] | 63% and 50% | 19% and 27% | 65% and 46% | 2% and 7% | 3% and 1% | 36% and 50% | 97% and 92% | 15% and 25% | 20% and 41% | 1% and 6%
3 | O=S(=O)(c1ccccc1)c1cnc2c(N3CCNCC3)cccc2c1 [INTEPIRDINE] | 50% and 34% | 23% and 28% | 67% and 47% | 3% and 4% | 2% and 7% | 50% and 65% | 96% and 95% | 9% and 24% | 26% and 61% | 0% and 7%
4 | C[C@@H]1C[C@H]2[C@@H]3CCC4=CC(=O)C=C[C@]4(C)[C@@]3(F)[C@@H](O)C[C@]2(C)[C@@]1(O)C(=O)CO [DEXAMETHASONE] | 62% and 38% | 18% and 30% | 66% and 48% | 7% and 3% | 2% and 4% | 37% and 61% | 92% and 96% | 15% and 20% | 26% and 52% | 0% and 9%

same assay, conditions: 12 h, 1 µM, compound concentration 1 uM

Row | Compound | Total Cell Count
5 | CC(C)(C)c1ccc(S(=O)(=O)Nc2ccc(Cl)cc2C(=O)c2cc[n+]([O-])cc2)cc1 [VERCIRNON] | 148 and 152
6 | O=S(=O)(c1ccccc1)c1cnc2c(N3CCNCC3)cccc2c1 [INTEPIRDINE] | 212 and 148

same assay, conditions: 12 h, 10 µM, compound concentration 10 uM

Row | Compound | Population Apoptotic (%) | Population Fragmented Nuclei (%) | Population Healthy Nuclei (%) | Population Hoechst High Intensity Objects (%) | Population Mitochondria Different-Phenotype (%) | Population Mitotic Cells (%) | Population Normal (%) | Population Pyknosed Nuclei (%) | Population Tubulin-Different-Phenotype (%) | Population Membrane Permeable-Phenotype (%)
7 | CNC[C@H](O)c1ccc(O)c(O)c1 [EPINEPHRINE] | 40% and 32% | 18% and 39% | 61% and 37% | 3% and 7% | 6% and 8% | 60% and 67% | 96% and 92% | 20% and 23% | 23% and 55% | –
8 | CC(C)(C)c1ccc(S(=O)(=O)Nc2ccc(Cl)cc2C(=O)c2cc[n+]([O-])cc2)cc1 [VERCIRNON] | 59% and 48% | 14% and 30% | 64% and 44% | 3% and 5% | 1% and 10% | 40% and 51% | 96% and 94% | 21% and 25% | 46% and 66% | 3% and 8%
9 | O=S(=O)(c1ccccc1)c1cnc2c(N3CCNCC3)cccc2c1 [INTEPIRDINE] | 75% and 61% | 22% and 43% | 62% and 40% | 1% and 6% | 8% and 13% | 25% and 38% | 98% and 93% | 14% and 16% | 44% and 68% | 1% and 5%
10 | C[C@@H]1C[C@H]2[C@@H]3CCC4=CC(=O)C=C[C@]4(C)[C@@]3(F)[C@@H](O)C[C@]2(C)[C@@]1(O)C(=O)CO [DEXAMETHASONE] | 35% and 30% | 20% and 24% | 65% and 52% | 2% and 6% | 5% and 2% | 65% and 69% | 98% and 93% | 13% and 23% | 22% and 53% | 1% and 4%

same assay, conditions: 12 h, 10 µM, compound concentration 10 uM

Row | Compound | Total Cell Count
11 | CC(C)(C)c1ccc(S(=O)(=O)Nc2ccc(Cl)cc2C(=O)c2cc[n+]([O-])cc2)cc1 [VERCIRNON] | 107 and 114
12 | O=S(=O)(c1ccccc1)c1cnc2c(N3CCNCC3)cccc2c1 [INTEPIRDINE] | 138 and 136

same assay, conditions: 24 h, 1 µM, compound concentration 1 uM

Row | Compound | Population Apoptotic (%) | Population Healthy Nuclei (%) | Population Hoechst High Intensity Objects (%) | Population Membrane Permeable-Phenotype (%) | Population Mitochondria Different-Phenotype (%) | Population Mitotic Cells (%) | Population Normal (%) | Population Pyknosed Nuclei (%) | Population Tubulin-Different-Phenotype (%) | Population Fragmented Nuclei (%)
13 | CNC[C@H](O)c1ccc(O)c(O)c1 [EPINEPHRINE] | 54% and 23% | 70% and 47% | 0% and 3% | 0% and 12% | 3% and 6% | 45% and 76% | 99% and 96% | 16% and 14% | 11% and 32% | –
14 | CC(C)(C)c1ccc(S(=O)(=O)Nc2ccc(Cl)cc2C(=O)c2cc[n+]([O-])cc2)cc1 [VERCIRNON] | 55% and 54% | 62% and 57% | 0% and 7% | 4% and 7% | 1% | 45% | 99% and 92% | 14% and 16% | 27% and 40% | 23% and 25%
15 | O=S(=O)(c1ccccc1)c1cnc2c(N3CCNCC3)cccc2c1 [INTEPIRDINE] | 54% and 41% | 72% and 44% | 5% and 0% | 2% and 1% | 4% | 45% and 58% | 94% and 99% | 10% and 24% | 28% and 59% | 16% and 32%
16 | C[C@@H]1C[C@H]2[C@@H]3CCC4=CC(=O)C=C[C@]4(C)[C@@]3(F)[C@@H](O)C[C@]2(C)[C@@]1(O)C(=O)CO [DEXAMETHASONE] | 48% and 31% | 68% and 50% | 5% and 6% | 1% and 4% | 3% and 1% | 52% and 68% | 94% and 93% | 17% and 19% | 26% and 53% | 14% and 29%

same assay, conditions: 24 h, 1 µM, compound concentration 1 uM

Row | Compound | Total Cell Count
17 | CC(C)(C)c1ccc(S(=O)(=O)Nc2ccc(Cl)cc2C(=O)c2cc[n+]([O-])cc2)cc1 [VERCIRNON] | 141 and 142
18 | O=S(=O)(c1ccccc1)c1cnc2c(N3CCNCC3)cccc2c1 [INTEPIRDINE] | 212 and 151

same assay, conditions: 24 h, 10 µM, compound concentration 10 uM

Row | Compound | Population Apoptotic (%) | Population Fragmented Nuclei (%) | Population Healthy Nuclei (%) | Population Hoechst High Intensity Objects (%) | Population Membrane Permeable-Phenotype (%) | Population Mitochondria Different-Phenotype (%) | Population Mitotic Cells (%) | Population Normal (%) | Population Pyknosed Nuclei (%) | Population Tubulin-Different-Phenotype (%)
19 | CNC[C@H](O)c1ccc(O)c(O)c1 [EPINEPHRINE] | 65% and 38% | 16% and 39% | 60% and 44% | 3% | 0% and 12% | 5% and 4% | 34% and 61% | 96% | 23% and 15% | 21% and 51%
20 | CC(C)(C)c1ccc(S(=O)(=O)Nc2ccc(Cl)cc2C(=O)c2cc[n+]([O-])cc2)cc1 [VERCIRNON] | 66% and 41% | 16% and 32% | 66% and 42% | 1% and 0% | – | 2% and 9% | 33% and 58% | 98% and 99% | 16% and 24% | 40% and 82%
21 | O=S(=O)(c1ccccc1)c1cnc2c(N3CCNCC3)cccc2c1 [INTEPIRDINE] | 40% and 91% | 28% and 39% | 65% and 50% | 1% and 4% | 0% and 3% | 7% and 15% | – | 98% and 95% | 6% and 10% | 50% and 67%
22 | C[C@@H]1C[C@H]2[C@@H]3CCC4=CC(=O)C=C[C@]4(C)[C@@]3(F)[C@@H](O)C[C@]2(C)[C@@]1(O)C(=O)CO [DEXAMETHASONE] | 42% and 30% | 15% and 30% | 65% and 44% | 3% and 6% | 1% and 10% | 6% and 2% | 57% and 69% | 96% and 93% | 18% and 24% | 22% and 45%

same assay, conditions: 24 h, 10 µM, compound concentration 10 uM

Row | Compound | Total Cell Count
23 | CC(C)(C)c1ccc(S(=O)(=O)Nc2ccc(Cl)cc2C(=O)c2cc[n+]([O-])cc2)cc1 [VERCIRNON] | 114 and 120
24 | O=S(=O)(c1ccccc1)c1cnc2c(N3CCNCC3)cccc2c1 [INTEPIRDINE] | 152 and 123

same assay, conditions: 48 h, 1 µM, compound concentration 1 uM

Row | Compound | Population Apoptotic (%) | Population Fragmented Nuclei (%) | Population Healthy Nuclei (%) | Population Hoechst High Intensity Objects (%) | Population Membrane Permeable-Phenotype (%) | Population Mitochondria Different-Phenotype (%) | Population Mitotic Cells (%) | Population Normal (%) | Population Pyknosed Nuclei (%) | Population Tubulin-Different-Phenotype (%)
25 | CNC[C@H](O)c1ccc(O)c(O)c1 [EPINEPHRINE] | 50% and 38% | 17% and 41% | 67% and 48% | 1% | 0% and 6% | 6% and 5% | 50% and 61% | 98% | 15% and 10% | 23% and 45%
26 | CC(C)(C)c1ccc(S(=O)(=O)Nc2ccc(Cl)cc2C(=O)c2cc[n+]([O-])cc2)cc1 [VERCIRNON] | 61% and 62% | 29% and 32% | 58% and 55% | 1% and 6% | 1% and 6% | 1% and 9% | 38% and 37% | 98% and 93% | 12% and 11% | 25% and 37%
27 | O=S(=O)(c1ccccc1)c1cnc2c(N3CCNCC3)cccc2c1 [INTEPIRDINE] | 66% and 52% | 22% and 39% | 69% and 45% | 5% and 3% | 0% and 1% | 2% | 33% and 48% | 94% and 96% | 7% and 15% | 34% and 54%
28 | C[C@@H]1C[C@H]2[C@@H]3CCC4=CC(=O)C=C[C@]4(C)[C@@]3(F)[C@@H](O)C[C@]2(C)[C@@]1(O)C(=O)CO [DEXAMETHASONE] | 46% and 37% | 22% and 38% | 52% and 46% | 6% and 4% | 2% and 4% | 4% | 53% and 62% | 93% and 95% | 24% and 14% | 34% and 53%

same assay, conditions: 48 h, 1 µM, compound concentration 1 uM

Row | Compound | Total Cell Count
29 | CC(C)(C)c1ccc(S(=O)(=O)Nc2ccc(Cl)cc2C(=O)c2cc[n+]([O-])cc2)cc1 [VERCIRNON] | 151 and 145
30 | O=S(=O)(c1ccccc1)c1cnc2c(N3CCNCC3)cccc2c1 [INTEPIRDINE] | 213 and 170

same assay, conditions: 48 h, 10 µM, compound concentration 10 uM

Row | Compound | Population Apoptotic (%) | Population Fragmented Nuclei (%) | Population Healthy Nuclei (%) | Population Hoechst High Intensity Objects (%) | Population Membrane Permeable-Phenotype (%) | Population Mitochondria Different-Phenotype (%) | Population Mitotic Cells (%) | Population Normal (%) | Population Pyknosed Nuclei (%) | Population Tubulin-Different-Phenotype (%)
31 | CNC[C@H](O)c1ccc(O)c(O)c1 [EPINEPHRINE] | 77% and 37% | 20% and 50% | 65% and 44% | 2% and 3% | 2% and 6% | 4% and 3% | 22% and 62% | 97% and 96% | 13% and 5% | 32% and 46%
32 | CC(C)(C)c1ccc(S(=O)(=O)Nc2ccc(Cl)cc2C(=O)c2cc[n+]([O-])cc2)cc1 [VERCIRNON] | 62% and 46% | 22% and 42% | 64% and 46% | 2% and 4% | – | 0% and 12% | 37% and 53% | 97% and 95% | 13% and 11% | 38% and 72%
33 | O=S(=O)(c1ccccc1)c1cnc2c(N3CCNCC3)cccc2c1 [INTEPIRDINE] | 63% and 40% | 23% and 48% | 67% and 38% | 3% and 6% | 1% and 6% | 15% and 6% | 36% and 60% | 96% and 93% | 8% and 12% | 47% and 57%
34 | C[C@@H]1C[C@H]2[C@@H]3CCC4=CC(=O)C=C[C@]4(C)[C@@]3(F)[C@@H](O)C[C@]2(C)[C@@]1(O)C(=O)CO [DEXAMETHASONE] | 50% and 37% | 22% and 36% | 55% and 43% | 4% and 7% | 0% and 10% | 7% and 0% | 50% and 62% | 95% and 92% | 22% and 20% | 19% and 39%

same assay, conditions: 48 h, 10 µM, compound concentration 10 uM

Row | Compound | Total Cell Count
35 | CC(C)(C)c1ccc(S(=O)(=O)Nc2ccc(Cl)cc2C(=O)c2cc[n+]([O-])cc2)cc1 [VERCIRNON] | 120 and 122
36 | O=S(=O)(c1ccccc1)c1cnc2c(N3CCNCC3)cccc2c1 [INTEPIRDINE] | 139 and 125
